We go through 1 compound from ChEMBL document CHEMBL1154411, “Determination of the primary target of a quinolone drug and the effect of quinolone resistance-conferring mutations by measuring quinolone sensitivity based on its mode of action” (Antimicrob Agents Chemother, 2007).

In test [1] the test system is Staphylococcus aureus. Briefly: Induction of Staphylococcus aureus DNA topoisomerase 4-mediated Escherichia coli pBR322 DNA cleavage assessed as ratio of drug-induced DNA cleavage to spontaneous DNA cleavage at 50 uM after 10 mins by gel electrophoresis. The procedure, abridged:
(§1)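 Quinolone sensitivity is the ratio of specific cleavage activity with 50 μM norfloxacin to the activity without it. Both come from the same pBR322 cleavage reaction: 37°C for 10 min with 1 mM ATP, then SDS/proteinase K trapping, with linear DNA resolved on ethidium-stained 1.2% agarose gels.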

In test [2] the target is DNA gyrase (Escherichia coli) (UniProt P0AES6+P0AES4). Briefly: Induction of Escherichia coli DNA gyrase-mediated negatively supercoiled Escherichia coli pBR322 DNA cleavage assessed as amount of linear DNA generated per unit amount of enzyme at 50 uM after 10 mins by gel electrophoresis. Type of test: protein-complex assay. The procedure, abridged:
(§2)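 Negatively supercoiled pBR322 (300 ng) incubated with titrated topoisomerase (tetramer amounts) in 50 mM Tris-HCl pH 8, 10 mM MgCl2, 10 mM DTT, 50 μg/ml BSA, 1 mM ATP, 5 μg/ml tRNA, 10 min at 37°C, with or without 50 μM norfloxacin. Trapped by 1% SDS, then EDTA/proteinase K, extracted, and run on 1.2% agarose with ethidium bromide; activity is linear DNA per enzyme amount.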

Test [3] has as its target T1, DNA gyrase (Staphylococcus aureus) (UniProt P0A0K8+P20831). Briefly: Induction of Staphylococcus aureus DNA gyrase-mediated Escherichia coli pBR322 DNA cleavage assessed as ratio of drug-induced DNA cleavage to spontaneous DNA cleavage at 50 uM after 10 mins by gel electrophoresis. The format is protein-complex assay. The procedure, abridged:
as §1

The target of test [4] is T1, DNA gyrase (Staphylococcus aureus). Briefly: Induction of Staphylococcus aureus DNA gyrase-mediated negatively supercoiled Escherichia coli pBR322 DNA cleavage at 50 uM after 10 mins by gel electrophoresis. The format is protein-complex assay. An outline of the steps: as §2
Test [5] deals with Escherichia coli. Briefly: Induction of Escherichia coli DNA topoisomerase 4 ParC […] mutant-mediated negatively supercoiled Escherichia coli pBR322 DNA cleavage assessed as amount of linear DNA generated per unit amount of enzyme at 50 uM after 10 mins by gel electrophoresis. An outline of the steps:
as §2

In test [6] the test system is Escherichia coli. Briefly: (§3) Induction of Escherichia coli DNA topoisomerase 4-mediated negatively supercoiled Escherichia coli pBR322 DNA cleavage assessed as amount of linear DNA generated per unit amount of enzyme at 50 uM after 10 mins by gel electrophoresis. The procedure, abridged:
as §2

Test [7] has as its system T2, DNA topoisomerase 4 subunit A (Escherichia coli K-12), P0AFI2 [S80L].
T2 sequence (whole entry): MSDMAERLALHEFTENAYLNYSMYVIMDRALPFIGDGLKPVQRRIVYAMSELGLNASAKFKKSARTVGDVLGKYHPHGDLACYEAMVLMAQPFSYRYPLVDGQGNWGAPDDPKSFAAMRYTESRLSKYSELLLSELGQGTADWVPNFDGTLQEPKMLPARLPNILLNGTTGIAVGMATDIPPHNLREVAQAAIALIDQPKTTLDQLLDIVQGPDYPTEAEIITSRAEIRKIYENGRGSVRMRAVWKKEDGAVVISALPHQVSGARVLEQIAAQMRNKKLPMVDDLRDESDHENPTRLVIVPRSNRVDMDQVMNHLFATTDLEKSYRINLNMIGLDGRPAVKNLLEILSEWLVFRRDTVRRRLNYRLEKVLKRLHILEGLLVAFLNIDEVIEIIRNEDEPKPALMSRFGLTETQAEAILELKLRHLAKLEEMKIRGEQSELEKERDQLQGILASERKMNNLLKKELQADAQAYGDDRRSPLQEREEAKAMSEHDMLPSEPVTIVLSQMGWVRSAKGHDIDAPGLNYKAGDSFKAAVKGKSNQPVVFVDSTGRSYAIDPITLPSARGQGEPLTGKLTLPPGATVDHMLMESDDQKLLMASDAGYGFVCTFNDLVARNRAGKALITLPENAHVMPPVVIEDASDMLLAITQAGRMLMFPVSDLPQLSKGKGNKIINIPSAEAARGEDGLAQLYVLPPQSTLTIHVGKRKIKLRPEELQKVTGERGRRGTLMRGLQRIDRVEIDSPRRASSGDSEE
The test is described as §3. An outline of the steps:
as §2

Test [8] relates to Escherichia coli. Briefly: Induction of Escherichia coli DNA topoisomerase 4-mediated Escherichia coli pBR322 DNA cleavage assessed as ratio of drug-induced DNA cleavage to spontaneous DNA cleavage at 50 uM after 10 mins by gel electrophoresis. An outline of the steps:
as §1

The subject of test [9] is T2, DNA topoisomerase 4 subunit A (Escherichia coli K-12), P0AFI2 [S80L]. Briefly: Induction of Staphylococcus aureus DNA topoisomerase 4 ParC S80L mutant-mediated Escherichia coli pBR322 DNA cleavage assessed as ratio of drug-induced DNA cleavage to spontaneous DNA cleavage at 50 uM after 10 mins by gel electrophoresis.
Test [10] deals with Staphylococcus aureus. Briefly: Induction of Staphylococcus aureus DNA topoisomerase 4-mediated negatively supercoiled Escherichia coli pBR322 DNA cleavage at 50 uM after 10 mins by gel electrophoresis. The procedure, abridged: as §2
Test [11] relates to Escherichia coli. Briefly: Sensitivity ratio for induction of Escherichia coli DNA topoisomerase 4 over DNA gyrase-mediated negatively supercoiled Escherichia coli pBR322 DNA cleavage.
For test [12], the system named is Escherichia coli. Briefly: Induction of Escherichia coli DNA gyrase-mediated negatively supercoiled Escherichia coli pBR322 DNA cleavage at 50 uM after 10 mins by gel electrophoresis. The procedure, abridged: as §2
The subject of test [13] is Escherichia coli. Briefly: Induction of Escherichia coli DNA topoisomerase 4-mediated negatively supercoiled Escherichia coli pBR322 DNA cleavage at 50 uM after 10 mins by gel electrophoresis. The procedure, abridged: as §2
For test [14], the system named is Staphylococcus aureus. Briefly: Induction of Staphylococcus aureus DNA topoisomerase 4-mediated negatively supercoiled Escherichia coli pBR322 DNA cleavage assessed as amount of linear DNA generated per unit amount of enzyme at 50 uM after 10 mins by gel electrophoresis. The procedure, abridged: as §2
In test [15] the test system is Staphylococcus aureus. Briefly: Sensitivity ratio for induction of Staphylococcus aureus DNA topoisomerase 4 over DNA gyrase-mediated negatively supercoiled Escherichia coli pBR322 DNA cleavage.
In test [16] the test system is Escherichia coli. Briefly: Induction of Escherichia coli DNA gyrase-mediated Escherichia coli pBR322 DNA cleavage assessed as ratio of drug-induced DNA cleavage to spontaneous DNA cleavage at 50 uM after 10 mins by gel electrophoresis. The procedure, abridged: as §1

Structures are written as SMILES. Activity calls are given as the source filed them. The rule behind the calls is not given here.

T1 sequence (P0A0K8 2-644 limits assumed): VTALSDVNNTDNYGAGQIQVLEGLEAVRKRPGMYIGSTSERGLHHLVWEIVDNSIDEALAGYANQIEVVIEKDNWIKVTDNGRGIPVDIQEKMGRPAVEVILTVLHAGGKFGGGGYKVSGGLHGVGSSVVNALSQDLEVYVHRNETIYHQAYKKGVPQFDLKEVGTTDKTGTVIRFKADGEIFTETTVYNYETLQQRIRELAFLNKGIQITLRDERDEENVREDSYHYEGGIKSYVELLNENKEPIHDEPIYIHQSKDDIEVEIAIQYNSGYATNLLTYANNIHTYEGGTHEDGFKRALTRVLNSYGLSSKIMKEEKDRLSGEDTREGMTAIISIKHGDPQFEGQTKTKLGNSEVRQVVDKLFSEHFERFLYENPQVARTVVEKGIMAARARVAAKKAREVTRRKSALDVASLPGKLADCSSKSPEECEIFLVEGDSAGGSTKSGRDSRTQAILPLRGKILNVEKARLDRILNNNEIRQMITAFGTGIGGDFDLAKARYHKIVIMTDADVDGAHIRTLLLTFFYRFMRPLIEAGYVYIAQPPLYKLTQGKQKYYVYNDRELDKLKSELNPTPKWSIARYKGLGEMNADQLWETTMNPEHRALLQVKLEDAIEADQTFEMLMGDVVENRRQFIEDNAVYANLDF
T1 sequence (P20831 whole entry partner): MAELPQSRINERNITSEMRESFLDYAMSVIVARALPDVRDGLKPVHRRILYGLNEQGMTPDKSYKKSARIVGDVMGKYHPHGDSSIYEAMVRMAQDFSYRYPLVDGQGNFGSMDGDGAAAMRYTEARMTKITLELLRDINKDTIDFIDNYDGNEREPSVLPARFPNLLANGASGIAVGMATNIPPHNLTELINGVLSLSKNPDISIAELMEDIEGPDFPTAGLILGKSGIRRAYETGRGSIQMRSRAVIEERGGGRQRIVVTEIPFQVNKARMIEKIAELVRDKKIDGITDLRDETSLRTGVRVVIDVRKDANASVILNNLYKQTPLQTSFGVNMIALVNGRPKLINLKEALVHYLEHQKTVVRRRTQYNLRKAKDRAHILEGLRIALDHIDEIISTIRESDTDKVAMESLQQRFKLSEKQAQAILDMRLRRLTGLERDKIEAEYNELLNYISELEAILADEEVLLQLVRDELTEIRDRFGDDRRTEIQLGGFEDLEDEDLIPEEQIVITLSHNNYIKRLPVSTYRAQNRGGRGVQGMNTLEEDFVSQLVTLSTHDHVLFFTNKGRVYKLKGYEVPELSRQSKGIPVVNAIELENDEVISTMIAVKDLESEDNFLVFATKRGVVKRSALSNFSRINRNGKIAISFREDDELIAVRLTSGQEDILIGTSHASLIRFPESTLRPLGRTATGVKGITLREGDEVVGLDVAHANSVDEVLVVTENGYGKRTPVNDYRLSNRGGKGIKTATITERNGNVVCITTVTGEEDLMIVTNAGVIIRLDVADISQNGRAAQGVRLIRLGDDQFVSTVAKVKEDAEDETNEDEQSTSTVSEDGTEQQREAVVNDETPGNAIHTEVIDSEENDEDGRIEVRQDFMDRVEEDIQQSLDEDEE

Turning to `CCn1cc(C(=O)O)c(=O)c2cc(F)c(N3CCNCC3)cc21`, the Ratio amounted to 24.7 with Staphylococcus aureus [1]; 10 in test [3]; 3.79 in the test on Escherichia coli [8]; 1.96 in test [9]; 18 with Escherichia coli [11]; 2.5 in the test with Staphylococcus aureus [15]. Besides, in the test on Escherichia coli [16], the Ratio turned out to be 68.4. Also, the Activity was found to be 0.39 ng in [2]; 0.17 ng with Escherichia coli [5]; 0.53 ng in the test on Escherichia coli [6]; 0.49 ng in [7]; 0.42 ng with Staphylococcus aureus [14]. Also, the outcome (in test [4]; with Staphylococcus aureus [10]; in the test with Escherichia coli [12]; in the test with Escherichia coli [13]) was Active.
